From ChEMBL document CHEMBL1150301, “Structure-activity relationship studies on N'-aryl carbohydrazide P2X7 antagonists” (J Med Chem, 2008)

system: not listed separately; assay: Volume of distribution at terminal phase in rat at 5 umol/kg, iv; format: ADME, organism-based; details: in vivo, read-out: Vbeta
In short: (§1)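 Rats were dosed iv or ip at 5 µmol/kg in 10% DMSO/90% PEG. Plasma PK parameters were derived: Vβ, Clp, Cmax, Tmax, AUC, t1/2 and F.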

Work on `O=C(NNc1cccc2ncccc12)C12CC3CC(CC(C3)C1)C2` yielded a Vd of 0.9 L/kg.

system: not listed separately; assay: Bioavailability in rat at 5 umol/kg, ip; format: ADME, organism-based; details: in vivo; in short: as §1

Work on `O=C(NNc1cccc2ncccc12)C12CC3CC(CC(C3)C1)C2` yielded a bioavailability of 42%.

system: Rattus norvegicus; assay: Tmax in rat at 5 umol/kg, ip; format: ADME, organism-based; details: in vivo; in short: as §1

`O=C(NNc1cccc2ncccc12)C12CC3CC(CC(C3)C1)C2` showed a Tmax of 30 min.

system: Rattus norvegicus; assay: AUC in rat at 5 umol/kg, iv; format: ADME, organism-based, Plasma; details: in vivo; in short: as §1

`O=C(NNc1cccc2ncccc12)C12CC3CC(CC(C3)C1)C2` showed an AUC of 940 ng·h/mL.

biological target: T1, P2X purinoceptor 7 (Rattus norvegicus, UniProt Q64663); assay: Antagonist activity at rat recombinant P2X7 receptor expressed in human 1321N1 cells assessed as benzoyl-ATP-induced calcium flux by FLIPR assay; format: functional, cell-based; details: not given
T1 sequence (Q64663 whole entry): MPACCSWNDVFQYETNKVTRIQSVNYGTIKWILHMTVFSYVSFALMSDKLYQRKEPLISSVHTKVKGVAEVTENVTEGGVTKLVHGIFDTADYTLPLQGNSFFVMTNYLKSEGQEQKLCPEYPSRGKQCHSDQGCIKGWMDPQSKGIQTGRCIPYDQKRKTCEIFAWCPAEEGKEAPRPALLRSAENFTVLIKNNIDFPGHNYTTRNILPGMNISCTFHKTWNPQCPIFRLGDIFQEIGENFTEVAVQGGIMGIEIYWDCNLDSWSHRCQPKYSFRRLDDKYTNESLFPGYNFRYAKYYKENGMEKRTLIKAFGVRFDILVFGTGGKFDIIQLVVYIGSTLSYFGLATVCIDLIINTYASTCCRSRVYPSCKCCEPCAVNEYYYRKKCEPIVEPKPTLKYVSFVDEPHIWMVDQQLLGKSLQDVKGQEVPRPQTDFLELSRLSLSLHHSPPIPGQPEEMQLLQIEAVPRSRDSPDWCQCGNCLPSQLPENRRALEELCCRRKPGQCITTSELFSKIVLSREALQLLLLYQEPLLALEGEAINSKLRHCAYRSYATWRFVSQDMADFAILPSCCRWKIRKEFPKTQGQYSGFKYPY
In short: (§2)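 The human or rat P2X7 was stably transfected into 1321N1 astrocytoma cells, which lack endogenous P2X function. Cells were loaded with Fluo-4 and given a 5 min antagonist pretreatment before BzATP challenge. Ca2+ flux was read on FLIPR. Results are pIC50 ± SEM, n = 2, or ≥3 where marked.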

In order of falling IC50:
1. COc1ccc(NNC(=O)C23CC4CC(CC(C4)C2)C3)cc1  2450 nM
2. O=C(NNc1cccc2ncccc12)C12CC3CC(CC(O)(C3)C1)C2  2240 nM
3. CC1(C)C2CCC1(C(=O)NNc1cccc3ncccc13)C(=O)C2 (stereo not drawn)  1510 nM
4. O=C(NNc1ccc(F)cc1)C12CC3CC(CC(C3)C1)C2  1070 nM
5. O=C(NNc1cccnc1)C12CC3CC(CC(C3)C1)C2  977 nM
6. O=C(CC12CC3CC(CC(C3)C1)C2)NNc1cccc2ncccc12  603 nM
7. O=C(NNc1cccc(F)c1)C12CC3CC(CC(C3)C1)C2  468 nM
8. O=C(NNc1ccccn1)C12CC3CC(CC(C3)C1)C2  427 nM
9. Cc1ccccc1NNC(=O)CCC(C)C  339 nM
10. O=C(NNc1cccc2ncccc12)C1(c2ccccc2F)CCCCC1  324 nM
11. O=C(NNc1ccccc1)C12CC3CC(CC(C3)C1)C2  275 nM
12. O=C(NNc1cccc2ncccc12)C1(c2cccc(F)c2)CCCCC1  257 nM
13. Cc1ccccc1NNC(=O)C1CCCCC1  245 nM
14. O=C(NNc1ccccc1F)C12CC3CC(CC(C3)C1)C2  204 nM
15. CCCCCCC(=O)NNc1ccccc1C  195 nM
16. O=C(NNc1cccc2ncccc12)C1(c2ccc(F)cc2)CCCCC1  174 nM
17. O=C(NNc1cccc2nc(Cl)ccc12)C12CC3CC(CC(C3)C1)C2  174 nM
18. CC1(C)C(C(=O)NNc2cccc3ncccc23)C1(C)C  155 nM
19. Cc1ccccc1NNC(=O)C1(c2ccccc2)CCCC1  151 nM
20. Cc1ccccc1NNC(=O)CC1CCCCC1  151 nM
21. O=C(NNc1cccc2cnccc12)C12CC3CC(CC(C3)C1)C2  151 nM
22. Cc1ccccc1NNC(=O)C1(C)CCCCC1  148 nM
23. CCC12CC3CC(C1)CC(C(=O)NNc1cccc4ncccc14)(C3)C2  145 nM
24. Cc1ccc(C)c(NNC(=O)C23CC4CC(CC(C4)C2)C3)c1  135 nM
25. CC1CCC(C)(C(=O)NNc2cccc3ncccc23)C1(C)C (stereo not drawn)  123 nM
26. O=C(NNc1cccc2ncccc12)C12CC3CC(CC1C3)C2  52.5 nM
27. COc1ccc(C2(C(=O)NNc3cccc4ncccc34)CCCCC2)cc1  51.3 nM
28. O=C(NNc1cccc(Cl)c1Cl)C12CC3CC(CC(C3)C1)C2  51.3 nM
29. Cc1ccccc1NNC(=O)C1CCCCCC1  49 nM
30. O=C(NNc1cccc2ncccc12)C12CC3CC(CC(C3)C1)C2  44.7 nM
31. O=C(NNc1cccc2ncccc12)C12CC3CC(CC(Cl)(C3)C1)C2  35.5 nM
32. O=C(NNc1ccccc1Cl)C12CC3CC(CC(C3)C1)C2  33.9 nM
33. CC1(C(=O)NNc2cccc3ncccc23)CC2C=CC1C2 (stereo not drawn)  31.6 nM
34. Cc1ccccc1NNC(=O)C12CC3CC(CC(C3)C1)C2  28.2 nM

same assay, conditions: 1321-n1

Work on `O=C(NNc1ccc(Cl)cc1Cl)C12CC3CC(CC(C3)C1)C2` yielded a pIC50 of over 5.

biological target: T2, P2X purinoceptor 7 (Homo sapiens, UniProt Q99572); assay: Antagonist activity at human recombinant P2X7 receptor expressed in differentiated human THP1 cells assessed as inhibition of benzoyl-ATP-induced IL1-beta release by ELISA; format: functional, cell-based, THP-1; details: not given
T2 sequence (Q99572 whole entry): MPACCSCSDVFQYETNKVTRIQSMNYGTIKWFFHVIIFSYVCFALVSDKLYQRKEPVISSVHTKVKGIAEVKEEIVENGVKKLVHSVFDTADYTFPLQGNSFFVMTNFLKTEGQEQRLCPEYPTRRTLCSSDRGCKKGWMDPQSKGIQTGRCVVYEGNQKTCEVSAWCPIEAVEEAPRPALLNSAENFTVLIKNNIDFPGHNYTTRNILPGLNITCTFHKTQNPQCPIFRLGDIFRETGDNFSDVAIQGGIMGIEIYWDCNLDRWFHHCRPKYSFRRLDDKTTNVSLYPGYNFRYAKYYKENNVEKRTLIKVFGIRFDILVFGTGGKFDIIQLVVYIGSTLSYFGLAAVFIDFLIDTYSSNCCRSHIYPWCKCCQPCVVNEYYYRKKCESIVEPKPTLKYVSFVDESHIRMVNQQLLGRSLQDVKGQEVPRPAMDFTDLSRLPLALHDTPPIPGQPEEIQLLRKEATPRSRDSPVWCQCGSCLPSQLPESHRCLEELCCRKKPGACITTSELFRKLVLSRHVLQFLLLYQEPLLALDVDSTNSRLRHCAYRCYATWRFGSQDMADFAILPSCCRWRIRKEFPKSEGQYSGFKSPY
In short: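 THP-1 cells were differentiated with LPS and IFNγ. Compound was present while cells were stimulated with BzATP for 30 min. Released IL-1β was quantified by ELISA kit. Results are given as pIC50.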

First: O=C(NNc1cccc2ncccc12)C12CC3CC(CC1C3)C2
Second: O=C(NNc1cccc2ncccc12)C12CC3CC(CC(C3)C1)C2
The IC50 of the first is 32-fold higher: 158 nM for the first, 5.01 nM for the second.

Molecule `O=C(NNc1cccc2ncccc12)C12CC3CC(CC(Cl)(C3)C1)C2` has an IC50 of under 1 nM.

system: not listed separately; assay: Half life in rat at 5 umol/kg, iv; format: ADME, organism-based; details: in vivo; in short: as §1

With `O=C(NNc1cccc2ncccc12)C12CC3CC(CC(C3)C1)C2` the half-life was 24 min.

system: Rattus norvegicus; assay: Reversal of neuropathic pain in ip dosed L5/L6 spinal nerve tight ligation rat model assessed as paw withdrawal threshold; format: functional; details: not given
In short: (§3)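 L5/L6 spinal nerve tight ligation was done 7–14 days before testing. Mechanical allodynia was measured with von Frey filaments before dosing, and rats with threshold <5 g were kept. Rats were retested 30 min after ip dosing at 30–300 µmol/kg. Reversal on the ipsilateral side was expressed relative to the contralateral side, and ED50 was derived.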

`O=C(NNc1cccc2ncccc12)C12CC3CC(CC(C3)C1)C2` showed an ED50 of 92 µmol/kg.

system: Rattus norvegicus; assay: Cmax in rat at 5 umol/kg, ip; format: ADME, organism-based; parameters: dose 5 umol/kg, route intraperitoneal; details: in vivo; in short: as §1

For `O=C(NNc1cccc2ncccc12)C12CC3CC(CC(C3)C1)C2`, the Cmax was 440 ng/mL.

biological target: T2, P2X purinoceptor 7; assay: Antagonist activity at human recombinant P2X7 receptor expressed in human 1321N1 cells assessed as benzoyl-ATP-induced calcium flux by FLIPR assay; format: functional, cell-based; details: not given; in short: as §2

In order of rising IC50:
1. O=C(NNc1cccc2ncccc12)C12CC3CC(CC(C3)C1)C2  10.2 nM
2. O=C(NNc1cccc2ncccc12)C12CC3CC(CC(Cl)(C3)C1)C2  10.2 nM
3. O=C(NNc1ccccc1Cl)C12CC3CC(CC(C3)C1)C2  11.5 nM
4. Cc1ccccc1NNC(=O)C12CC3CC(CC(C3)C1)C2  11.7 nM
5. CC1(C(=O)NNc2cccc3ncccc23)CC2C=CC1C2 (stereo not drawn)  18.6 nM
6. CCC12CC3CC(C1)CC(C(=O)NNc1cccc4ncccc14)(C3)C2  22.9 nM
7. CC1CCC(C)(C(=O)NNc2cccc3ncccc23)C1(C)C (stereo not drawn)  27.5 nM
8. O=C(NNc1cccc2ncccc12)C12CC3CC(CC1C3)C2  27.5 nM
9. Cc1ccccc1NNC(=O)C1CCCCCC1  33.9 nM
10. O=C(NNc1cccc2cnccc12)C12CC3CC(CC(C3)C1)C2  33.9 nM
11. O=C(NNc1cccc(Cl)c1Cl)C12CC3CC(CC(C3)C1)C2  34.7 nM
12. Cc1ccccc1NNC(=O)CC1CCCCC1  38.9 nM
13. O=C(NNc1ccccc1F)C12CC3CC(CC(C3)C1)C2  39.8 nM
14. O=C(NNc1cccc2nc(Cl)ccc12)C12CC3CC(CC(C3)C1)C2  51.3 nM
15. COc1ccc(C2(C(=O)NNc3cccc4ncccc34)CCCCC2)cc1  52.5 nM
16. Cc1ccc(C)c(NNC(=O)C23CC4CC(CC(C4)C2)C3)c1  57.5 nM
17. O=C(CC12CC3CC(CC(C3)C1)C2)NNc1cccc2ncccc12  57.5 nM
18. Cc1ccccc1NNC(=O)C1(C)CCCCC1  70.8 nM
19. O=C(NNc1cccc2ncccc12)C1(c2ccc(F)cc2)CCCCC1  70.8 nM
20. O=C(NNc1ccccc1)C12CC3CC(CC(C3)C1)C2  110 nM
21. Cc1ccccc1NNC(=O)C1(c2ccccc2)CCCC1  132 nM
22. O=C(NNc1cccc2ncccc12)C1(c2cccc(F)c2)CCCCC1  141 nM
23. Cc1ccccc1NNC(=O)CCC(C)C  148 nM
24. Cc1ccccc1NNC(=O)C1CCCCC1  174 nM
25. O=C(NNc1cccc2ncccc12)C1(c2ccccc2F)CCCCC1  191 nM
26. CC1(C)C(C(=O)NNc2cccc3ncccc23)C1(C)C  200 nM
27. O=C(NNc1ccccn1)C12CC3CC(CC(C3)C1)C2  219 nM
28. O=C(NNc1cccc2ncccc12)C12CC3CC(CC(O)(C3)C1)C2  275 nM
29. O=C(NNc1ccc(F)cc1)C12CC3CC(CC(C3)C1)C2  282 nM
30. O=C(NNc1cccc(F)c1)C12CC3CC(CC(C3)C1)C2  324 nM
31. O=C(NNc1ccc(Cl)cc1Cl)C12CC3CC(CC(C3)C1)C2  372 nM
32. CCCCCCC(=O)NNc1ccccc1C  407 nM
33. O=C(NNc1cccnc1)C12CC3CC(CC(C3)C1)C2  832 nM
34. COc1ccc(NNC(=O)C23CC4CC(CC(C4)C2)C3)cc1  977 nM
35. CC1(C)C2CCC1(C(=O)NNc1cccc3ncccc13)C(=O)C2 (stereo not drawn)  1380 nM

system: Rattus norvegicus; assay: Half life in rat at 5 umol/kg, ip; format: ADME, organism-based; details: in vivo; in short: as §1

Work on `O=C(NNc1cccc2ncccc12)C12CC3CC(CC(C3)C1)C2` yielded a t1/2 of 36 min.

system: Rattus norvegicus; assay: AUC in rat at 5 umol/kg, ip; format: ADME, organism-based, Plasma; details: in vivo; in short: as §1

`O=C(NNc1cccc2ncccc12)C12CC3CC(CC(C3)C1)C2` gave an AUC of 390 ng·h/mL.

system: Rattus norvegicus; assay: Reversal of neuropathic pain in L5/L6 spinal nerve tight ligation rat model assessed as paw withdrawal threshold at 30 to 300 umol/kg, ip relative to contralateral paw; format: functional; details: not given; in short: as §3

Molecule `O=C(NNc1cccc2ncccc12)C12CC3CC(CC(C3)C1)C2` has an Activity of 68%.
